Test results as given in ChEMBL document CHEMBL1157197, “Design, synthesis and trypanocidal activity of lead compounds based on inhibitors of parasite glycolysis” (Bioorg Med Chem, 2008).

Key:
[1] = biological target: T1, Pyruvate kinase (Leishmania mexicana) (UniProt Q27686); experiment: Inhibition of Leishmania mexicana pyruvate kinase assessed as enzyme residual activity at 5 mM
T1 sequence (whole entry): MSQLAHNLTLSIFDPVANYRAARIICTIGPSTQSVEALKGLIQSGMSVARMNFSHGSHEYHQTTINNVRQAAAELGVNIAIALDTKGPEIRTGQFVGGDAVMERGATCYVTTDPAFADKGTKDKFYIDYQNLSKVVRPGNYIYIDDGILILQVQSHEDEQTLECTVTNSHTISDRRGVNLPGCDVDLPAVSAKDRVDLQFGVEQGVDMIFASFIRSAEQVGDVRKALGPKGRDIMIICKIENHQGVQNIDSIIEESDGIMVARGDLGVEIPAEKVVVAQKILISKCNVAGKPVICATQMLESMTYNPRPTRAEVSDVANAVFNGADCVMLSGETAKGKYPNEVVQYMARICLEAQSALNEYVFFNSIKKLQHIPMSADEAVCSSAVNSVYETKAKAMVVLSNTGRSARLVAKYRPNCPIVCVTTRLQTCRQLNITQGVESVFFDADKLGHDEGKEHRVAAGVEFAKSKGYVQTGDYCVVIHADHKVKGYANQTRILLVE

Pyruvate kinase = biological target: T2, Pyruvate kinase (Leishmania mexicana, UniProt Q27686); experiment: Inhibition of Leishmania mexicana pyruvate kinase
T2 sequence (Q27686 whole entry): T1 sequence (whole entry)

[2] = biological target: T3, ATP-dependent 6-phosphofructokinase (Trypanosoma brucei) (UniProt O15648); experiment: Inhibition of Trypanosoma brucei phosphofructokinase assessed as enzyme residual activity at 5 mM
T3 sequence (whole entry): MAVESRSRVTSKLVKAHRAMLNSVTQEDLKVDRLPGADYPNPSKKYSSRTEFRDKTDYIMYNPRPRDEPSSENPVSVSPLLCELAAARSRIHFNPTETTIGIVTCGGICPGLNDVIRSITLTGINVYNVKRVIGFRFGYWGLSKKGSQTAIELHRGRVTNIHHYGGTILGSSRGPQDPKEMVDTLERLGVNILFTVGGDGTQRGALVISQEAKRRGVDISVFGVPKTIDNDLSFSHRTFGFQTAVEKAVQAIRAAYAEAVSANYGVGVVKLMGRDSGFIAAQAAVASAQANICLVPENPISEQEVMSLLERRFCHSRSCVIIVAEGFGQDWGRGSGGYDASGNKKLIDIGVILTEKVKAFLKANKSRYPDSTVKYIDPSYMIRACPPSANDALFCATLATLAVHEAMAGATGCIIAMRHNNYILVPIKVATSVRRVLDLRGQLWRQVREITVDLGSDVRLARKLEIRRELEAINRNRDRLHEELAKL

[3] = biological target: T3, ATP-dependent 6-phosphofructokinase (Trypanosoma brucei); experiment: Inhibition of Trypanosoma brucei phosphofructokinase assessed as enzyme residual activity at 1 mM
Trypanosoma brucei = experiment: Antiparasitic activity against Trypanosoma brucei strain 427; type: functional; conditions: read-out: ED50 (the source's name)
Method in brief: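 Cultured bloodstream-form Trypanosoma brucei brucei strain 427 exposed to compounds in vitro; ED50 reported.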

[4] = biological target: T4, ATP-dependent 6-phosphofructokinase (Trypanosoma brucei, UniProt O15648); experiment: Inhibition of Trypanosoma brucei phosphofructokinase
T4 sequence (O15648 whole entry): T3 sequence (whole entry)

Activity [1] [%] | Activity [2] [%] | SMILES | other results
22 | – | COc1ccc([C@H](C)NC[C@H]2O[C@H](CO)[C@@H](O)[C@@H]2O)cc1 | IC50 (Pyruvate kinase): 3500 µM
105 | 46 | OC[C@H]1O[C@H](CNCc2cccc(C(F)(F)F)c2)[C@@H](O)[C@@H]1O | –
36 | 62 | OC[C@H]1O[C@H](CNC2CCCc3ccccc32)[C@@H](O)[C@@H]1O (stereo partly drawn) | IC50 (Pyruvate kinase): 1200 µM; EC50 (Trypanosoma brucei): 830 µM
97 | 77 | OC[C@@H](Cc1ccccc1)NC[C@H]1O[C@H](CO)[C@@H](O)[C@@H]1O | –
81 | 65 | OC[C@H]1O[C@H](CNCc2ccc(Cl)cc2)[C@@H](O)[C@@H]1O | –
34 | 33 | C[C@@H](NC[C@H]1O[C@H](CO)[C@@H](O)[C@@H]1O)c1ccc2ccccc2c1 | IC50 (Pyruvate kinase): 1500 µM
107 | 59 | OC[C@H]1O[C@H](CNCc2ccc(F)cc2)[C@@H](O)[C@@H]1O | –
36 | – | C[C@H](NC[C@H]1O[C@H](CO)[C@@H](O)[C@@H]1O)c1ccc(F)cc1 | –
72 | 83 | OC[C@H](Cc1ccccc1)NC[C@H]1O[C@H](CO)[C@@H](O)[C@@H]1O | –
30 | – | C[C@H](NC[C@H]1O[C@H](CO)[C@@H](O)[C@@H]1O)c1ccc2ccccc2c1 | IC50 (Pyruvate kinase): 1500 µM
84 | – | C[C@@H](NC[C@H]1O[C@H](CO)[C@@H](O)[C@@H]1O)c1ccc(Cl)cc1 | –
58 | – | C[C@H](NC[C@H]1O[C@H](CO)[C@@H](O)[C@@H]1O)c1ccc(Cl)cc1 | –
89 | 61 | Cc1cccc(CNC[C@H]2O[C@H](CO)[C@@H](O)[C@@H]2O)c1 | –
– | 75 | OC[C@H]1O[C@H](CNCc2ccc(-c3ccccc3)cc2)[C@@H](O)[C@@H]1O | –
59 | 47 | OCC(Cc1ccccc1)NC[C@H]1O[C@H](CO)[C@@H](O)[C@@H]1O (stereo partly drawn) | –
103 | 52 | OC[C@H]1O[C@H](CN[C@H]2c3ccccc3C[C@H]2O)[C@@H](O)[C@@H]1O | –

Activity [1] [%] | Activity [2] [%] | SMILES | other results
95 | 73 | CC(CCc1ccccc1)NC[C@H]1O[C@H](CO)[C@@H](O)[C@@H]1O (stereo partly drawn) | –
90 | 73 | Cc1ccc(CNC[C@H]2O[C@H](CO)[C@@H](O)[C@@H]2O)cc1 | –
25 | – | COc1ccc([C@@H](C)NC[C@H]2O[C@H](CO)[C@@H](O)[C@@H]2O)cc1 | IC50 (Pyruvate kinase): 900 µM
49 | 33 | OC[C@H]1O[C@H](CNC2Cc3ccccc3C2)[C@@H](O)[C@@H]1O | –
53 | – | C[C@@H](NC[C@H]1O[C@H](CO)[C@@H](O)[C@@H]1O)c1ccc(F)cc1 | –
100 | 68 | Cc1ccccc1CNC[C@H]1O[C@H](CO)[C@@H](O)[C@@H]1O | –
86 | 41 | OC[C@H]1O[C@H](CNC2CCc3ccccc32)[C@@H](O)[C@@H]1O (stereo partly drawn) | –
88 | 85 | OC[C@H]1O[C@H](CNCc2cccc(Cl)c2)[C@@H](O)[C@@H]1O | –
100 | 57 | OC[C@H]1O[C@H](CNCc2cccc(F)c2)[C@@H](O)[C@@H]1O | –
89 | 30 | OC[C@H]1O[C@H](CNC(c2ccccc2)c2ccccc2)[C@@H](O)[C@@H]1O | –
42 | 63 | OC[C@H]1O[C@H](CNCc2ccccc2F)[C@@H](O)[C@@H]1O | –
85 | 47 | OCCC(NC[C@H]1O[C@H](CO)[C@@H](O)[C@@H]1O)c1ccccc1 (stereo partly drawn) | –
28 | – | CC[C@@H](C)NC[C@H]1O[C@H](CO)[C@@H](O)[C@@H]1O | –
71 | 65 | OC[C@H]1O[C@H](CNCc2ccccc2Cl)[C@@H](O)[C@@H]1O | –
– | 58 | OC[C@H]1O[C@H](CNCc2ccc(Cl)cc2Cl)[C@@H](O)[C@@H]1O | –
60 | 57 | OC[C@H]1O[C@H](CN[C@@H]2c3ccccc3C[C@@H]2O)[C@@H](O)[C@@H]1O | –

Continued, compound first:

SMILES | Activity [1] [%] | Activity [2] [%] | other results
CC(NC[C@H]1O[C@H](CO)[C@@H](O)[C@@H]1O)C(O)c1ccccc1 (stereo partly drawn) | 80 | 64 | –
O=C(Nc1cccc([N+](=O)[O-])c1)[C@H]1O[C@H](CNCc2ccc(Cl)c(Cl)c2)[C@@H](O)[C@@H]1O | – | – | Activity [3]: 1.7%
OC[C@H]1O[C@H](CN[C@@H]2C[C@@H]3CC[C@@H]2C3)[C@@H](O)[C@@H]1O | 47 | – | –
O=C(Nc1ccccc1)[C@H]1O[C@H](CNC2CCCCCC2)[C@@H](O)[C@@H]1O | 24.8 | – | –
CCCC(C)NC[C@H]1O[C@H](CO)[C@@H](O)[C@@H]1O (stereo partly drawn) | 26 | 70 | IC50 (Pyruvate kinase): 2500 µM
O=C(Nc1ccc([N+](=O)[O-])cc1)[C@H]1O[C@H](CNCc2ccc(Cl)c(Cl)c2)[C@@H](O)[C@@H]1O | – | – | Activity [3]: 0.8%
OC[C@H]1O[C@H](CNC2CCC2)[C@@H](O)[C@@H]1O | 43 | 54 | IC50 (Pyruvate kinase): 4300 µM
Cc1ccc(CNC[C@H]2O[C@H](CO)[C@@H](O)[C@@H]2O)c(C)c1 | 103 | 87 | –
COC[C@H](C)NC[C@H]1O[C@H](CO)[C@@H](O)[C@@H]1O | 82 | 35 | –
C=CCNC(=O)[C@H]1O[C@H](CNC2CCCCCC2)[C@@H](O)[C@@H]1O | 19.1 | – | –
OC[C@H]1O[C@H](CN[C@H]2C[C@@H]3CC[C@@H]2C3)[C@@H](O)[C@@H]1O | 19 | 40 | IC50 (Pyruvate kinase): 1500 µM
CC(C)CCCC(C)NC[C@H]1O[C@H](CO)[C@@H](O)[C@@H]1O (stereo partly drawn) | 80 | 87 | –
O=C(NCc1ccccc1)[C@H]1O[C@H](CNCc2ccc(Cl)c(Cl)c2)[C@@H](O)[C@@H]1O | – | – | Activity [3]: 4%
CC(C)CCC(C)NC[C@H]1O[C@H](CO)[C@@H](O)[C@@H]1O (stereo partly drawn) | 115 | 44 | –
O=C(NCc1ccccc1)[C@H]1O[C@H](CNC2CCCCCC2)[C@@H](O)[C@@H]1O | 11.5 | – | –
Cc1ccc(CNC[C@H]2O[C@H](CO)[C@@H](O)[C@@H]2O)cc1C | 85 | 59 | –
OC[C@H]1O[C@H](CNC2CCCCC2)[C@@H](O)[C@@H]1O | 83 | 69 | –

SMILES | Activity [1] [%] | Activity [2] [%] | other results
CC(CCCC(C)(C)O)NC[C@H]1O[C@H](CO)[C@@H](O)[C@@H]1O (stereo partly drawn) | 125 | 58 | –
O=C(Nc1ccccc1)[C@H]1O[C@H](CNCc2ccc(Cl)c(Cl)c2)[C@@H](O)[C@@H]1O | – | – | Activity [3]: 5.5%
CC(C)C[C@H](CO)NC[C@H]1O[C@H](CO)[C@@H](O)[C@@H]1O | 86 | 52 | –
CCCCCCNC[C@H]1O[C@H](CO)[C@@H](O)[C@@H]1O | 40 | – | EC50 (Trypanosoma brucei): 400 µM
CC(C)C[C@@H](CO)NC[C@H]1O[C@H](CO)[C@@H](O)[C@@H]1O | 73 | 64 | –
Cc1ccc(C)c(CNC[C@H]2O[C@H](CO)[C@@H](O)[C@@H]2O)c1 | – | 69 | –
O=C(NCc1ccc(Cl)c(Cl)c1)[C@H]1O[C@H](CNC2CCCCCC2)[C@@H](O)[C@@H]1O | – | – | Activity [3]: 0.4%; IC50 [4]: 49 µM
OC[C@H]1O[C@H](CNC2CCCCCC2)[C@@H](O)[C@@H]1O | 19 | 63 | IC50 (Pyruvate kinase): 71 µM; EC50 (Trypanosoma brucei): 1880 µM
CC(C)[C@H](C)NC[C@H]1O[C@H](CO)[C@@H](O)[C@@H]1O | 26 | 49 | IC50 (Pyruvate kinase): 2300 µM
OC[C@H]1O[C@H](CNC2CCCCCCC2)[C@@H](O)[C@@H]1O | 57 | 64 | –
O=C(Nc1ccc([N+](=O)[O-])cc1)[C@H]1O[C@H](CNC2CCCCCC2)[C@@H](O)[C@@H]1O | 12.5 | – | –
OC[C@H]1O[C@H](CNC2CCCC2)[C@@H](O)[C@@H]1O | 52 | 87 | IC50 (Pyruvate kinase): 4100 µM
CC(C)[C@@H](C)NC[C@H]1O[C@H](CO)[C@@H](O)[C@@H]1O | 86 | 51 | –
CCC(CO)NC[C@H]1O[C@H](CO)[C@@H](O)[C@@H]1O (stereo partly drawn) | 90 | 36 | –
O=C(NC1CCCCCC1)[C@H]1O[C@H](CNC2CCCCCC2)[C@@H](O)[C@@H]1O | 1.9 | – | IC50 (Pyruvate kinase): 26 µM
O=C(Nc1cccc([N+](=O)[O-])c1)[C@H]1O[C@H](CNC2CCCCCC2)[C@@H](O)[C@@H]1O | 7.6 | – | IC50 (Pyruvate kinase): 53 µM
